The results in this text go back to ChEMBL document CHEMBL4184124, “Progress in antischistosomal N,N'-diaryl urea SAR” (Bioorg Med Chem Lett, 2018).

For series [1], the system named is Schistosoma mansoni. The series is described as follows: Antischistosomal activity against Schistosoma mansoni cercariae infected in NMRI mouse assessed as reduction in worm burden at 80 mg/kg, po administered as four consecutive dose via gavage measured after 21 days relative to control. The series is classed as functional. More on the design: scale not given: the % may be the effect or the level left. A digest of the protocol: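 Infected mice given four consecutive 80 mg/kg oral doses; efficacy read as worm burden reduction (%).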

Series [2] is described as follows: Octanol-[…] partition coefficient, log D of the compound at pH 7.4 by RP-HPLC method.
In the next series the test system is HFF. The series is described as follows: Cytotoxicity against HFF. Type of series: cell-based. As to conditions: Homo sapiens.
In a further series the test system is U2OS. The series is described as follows: Cytotoxicity against human U2OS cells. The series is classed as cell-based.
Series [3] in a line: Kinetic solubility of the compound in 0.01M HCl at pH 2 by nephelometric method. The series is classed as physicochemical. As to conditions: read-out: Kinetic_solubility. A digest of the protocol: (§1)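 DMSO stocks spiked into pH 6.5 phosphate buffer or 0.01 M HCl (approx. pH 2.0); nephelometry gave a solubility concentration range.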
A short description of series [4]: Intrinsic clearance in human liver microsomes assessed per mg protein after 60 mins in presence of NADPH generating system. The series is classed as ADME, microsome. The conditions noted are these: 1 h. For orientation: Liver microsomes are vesicles of endoplasmic reticulum, rich in cytochrome P450 enzymes.
Series [5] has as its system Schistosoma mansoni. Briefly: Antischistosomal activity against Schistosoma mansoni cercariae infected in NMRI mouse assessed as reduction in worm burden at 100 mg/kg, po administered as single dose via gavage measured after 21 days relative to control. The series is classed as functional. More on the design: scale not given: the % may be the effect or the level left. In a few lines:
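Infected mice given a single 100 mg/kg oral dose; efficacy read as worm burden reduction (%).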

Series [6] can be described thus: Kinetic solubility of the compound in phosphate buffer at pH 6.5 by nephelometric method. As to conditions: read-out: Kinetic_solubility. The series is classed as physicochemical. A digest of the protocol:
as §1

Series [7] can be described thus: Drug uptake in Swiss mouse plasma at 100 mg/kg, po administered as single dose via gavage measured after 4 to 48 hrs by LC-MS analysis. The series is classed as ADME, organism-based. As to conditions: in vivo. A digest of the protocol: (§2)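 Single 100 mg/kg oral dose given to non-infected male Swiss outbred mice; plasma sampled over 48 h post-dose; n=2 mice per time point, mean values. AUC taken to last measured concentration.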

Series [8] deals with Schistosoma mansoni. The series is described as follows: Antischistosomal activity against newly transformed stage of Schistosoma mansoni assessed as parasite death at 10 uM. The series is classed as functional, organism-based. In a few lines: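 Newly transformed schistosomula exposed at 10 µM as a screen for killing; active compounds then titrated to give IC50.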
For series [9], the system named is Schistosoma mansoni. Briefly: Antischistosomal activity against adult stage of Schistosoma mansoni measured after 72 hrs by microscopic analysis. Type of series: functional, organism-based.
Series [10] in a line: AUC (0 to last) in Swiss mouse at 100 mg/kg, po administered as single dose via gavage by LC-MS analysis. The series is classed as ADME, organism-based. Also on record: dose 100 mg/kg, time 0 - last, route oral. The conditions noted are these: in vivo. In a few lines: as §2
Series [11] is described as follows: Tmax in Swiss mouse at 100 mg/kg, po administered as single dose via gavage by LC-MS analysis. As to conditions: in vivo. Type of series: ADME, organism-based. A digest of the protocol:
as §2

Series [12] in a line: Intrinsic clearance in mouse liver microsomes assessed per mg protein after 60 mins in presence of NADPH generating system. The series is classed as ADME, microsome. As to conditions: 1 h.
Series [13] in a line: Cytotoxicity against human HC04 cells. The series is classed as cell-based.
The nature of series [14]: Half-life in Swiss mouse at 100 mg/kg, po administered as single dose via gavage by LC-MS analysis. The series is classed as ADME, organism-based. As to conditions: in vivo. In a few lines:
as §2

Another series relates to HEK293. The series is described as follows: Cytotoxicity against HEK293 cells. The series is classed as cell-based. The conditions noted are these: Homo sapiens.
The test system of series [15] is Schistosoma mansoni. Briefly: Antischistosomal activity against newly transformed stage of Schistosoma mansoni measured after 72 hrs by microscopic analysis. The series is classed as functional, organism-based. In a few lines: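 Newly transformed schistosomula were first screened at 10 µM; compounds that killed them were then run as a concentration titration to derive IC50 values.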

A short description of series [16]: Cmax in Swiss mouse at 100 mg/kg, po administered as single dose via gavage by LC-MS analysis. Type of series: ADME, organism-based. Also on record: dose 100 mg/kg, route oral. The conditions noted are these: in vivo. In a few lines: as §2
The nature of series [17]: Half-life in mouse at 46.3 mg/kg, po. Type of series: ADME, organism-based. As to conditions: in vivo.
A short description of series [18]: Cmax in mouse at 46.3 mg/kg, po. Type of series: ADME, organism-based. More on the design: dose 46.3 mg/kg, route oral. As to conditions: in vivo.
The test system of series [19] is Schistosoma mansoni. The series is described as follows: Antischistosomal activity against Schistosoma mansoni infected in NMRI mouse assessed as reduction in worm burden at 400 mg/kg, po administered as single dose measured after 14 days relative to control. The series is classed as functional. Also on record: scale not given: the % may be the effect or the level left.

The test system of series [20] is Schistosoma mansoni. The series is described as follows: Antischistosomal activity against Schistosoma mansoni Liberian cercariae measured after 72 hrs by microscopic analysis. Type of series: functional, organism-based. In a few lines: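 Newly transformed schistosomula prepared from cercariae, first screened at 10 µM as a gate. Active compounds then went through a concentration titration to derive IC50 values.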

Series [21] can be described thus: Plasma concentration in Swiss mouse at 100 mg/kg, po administered as single dose via gavage measured up to 48 hrs by LC-MS analysis. Type of series: ADME, organism-based. In a few lines:
as §2

Series [22] in a line: Drug uptake in Swiss mouse plasma at 100 mg/kg, po administered as single dose via gavage measured after 2 hrs by LC-MS analysis. The series is classed as ADME, organism-based. As to conditions: in vivo. A digest of the protocol:
as §2

Structures are written as SMILES. ≈ marks a conversion by molar mass, not a printed value. Calls of active or inactive are those of the source.

The chromatographic logD is a lipophilicity value derived from retention on a column. What is called IC50 is the concentration that gives 50% inhibition. Usually AUC(0-t) stands for the area under the concentration-time curve up to a stated or last time point. Broadly, the Tmax is the time at which the peak concentration occurs. The term half-life denotes the time needed for the level to fall by half in the phase considered. One may read the Cmax as the highest concentration seen after dosing. Consider `O=C(Nc1ccnc(C(F)(F)F)c1)Nc1ccc(F)c(C(F)(F)F)c1`, for which the Activity in the series on Schistosoma mansoni [1] amounted to 53%; in the series on Schistosoma mansoni [5] it was 50%. The compound also displayed a chromatographic logD in series [2] of 3.8. Besides, the IC50 in the series with HFF is 71 µM; in the series with U2OS, more than 100 µM; in the series with Schistosoma mansoni [9], 0.66 µM; in series [13] it was more than 100 µM; in the series with HEK293, more than 100 µM; with Schistosoma mansoni [15] it was 0.74 µM. Further, the solubility kinetic in series [3] and in series [6] was 3.1 to 6.3 µg/mL (≈ 8.44 to 17.2 µM) each time. Also, the CLH in [4] and in series [12] was less than 7 µL/min/mg each time. Moreover, the Drug uptake result in [7] is listed as “Active”. Moreover, in the series on Schistosoma mansoni [8], the result was Active. This compound also displayed an AUC(0-t) in series [10] of 1490 µM·h. In addition, in [11], the time of peak concentration (Tmax) was determined as 7.5 h. This compound had a half-life in [14] of 18 h. The highest level in [16] (Cmax) was 56 µM.

Turning to `O=C(Nc1ccc(Cl)c(Cl)c1)Nc1ccc(Cl)c(Cl)c1`, the values for the Activity with Schistosoma mansoni [5] and in the series on Schistosoma mansoni [19] were 0% and 53%, respectively. Further, the half-life in [17] is 4.7 h. In addition, the highest level in series [18] (Cmax) was 4.4 µM. Also, the IC50 in the series on Schistosoma mansoni [20] came to 0.8 µM.

In the case of `O=C(Nc1ccc(F)c(C(F)(F)F)c1)Nc1ccc(F)c(C(F)(F)F)c1`, the concentration at 48 h in series [21] is more than 1 µM. In addition, the chromatographic logD in series [2] was determined as 4.5. The half-inhibitory concentration (IC50) in the series on HFF is 57 µM; with U2OS, more than 100 µM; with Schistosoma mansoni [9] it was 0.19 µM; in series [13] it was more than 100 µM; with HEK293, more than 100 µM; in the series with Schistosoma mansoni [15], 0.15 µM. Besides, the solubility kinetic in series [3] was less than 1.6 µg/mL. In addition, the CLH came out at 10 µL/min/mg in series [4] and 7 µL/min/mg in series [12]. For the same compound, the Activity with Schistosoma mansoni [5] was 40%. Further, the result in the series on Schistosoma mansoni [8] was Active. In addition, in [10], the exposure AUC(0-t) was found to be 394 µM·h. For the same compound, the Tmax in series [11] is 4 h. This compound showed a half-life in series [14] of 11 h. Besides, the Drug uptake result in series [22] is given as “Active”. In addition, the highest level in series [16] (Cmax) was 31 µM.
